Assay results gathered from unrelated publications.
BCHE: Cholinesterase (BCHE, Homo sapiens, UniProt P06276)
Oprk1: Kappa-type opioid receptor (Oprk1, Mus musculus, UniProt P33534)

SMILES	target	assay	quantity	value
C=CCOc1ccc(C(=O)/C=C/c2ccc(OC)cc2)c(O)c1I	BCHE	enzyme activity, inhibitor	IC50	22.4 µM
C=CCc1ccc(O)c(-c2cc(CC=C)ccc2O)c1	BCHE	enzyme activity, inhibitor, Ellman	IC50	> 100 µM
CC(C)[C@H](CN1CCc2ccccc2C1)NC(=O)c1cccc(-c2cccc(O)c2)c1	Oprk1	ligand displacement, radioligand	Ki	0.87 µM
CCCC(=O)CC(=O)N[C@H]1CCOC1=O	qscR (Pseudomonas aeruginosa, UniProt G3XD77)	reporter gene, agonist	EC50	13 µM
CC(C)[C@@H](CN1CCc2ccccc2C1)NC(=O)Cc1c[nH]c2ccccc12	Oprk1	ligand displacement, radioligand	Ki	2.75 µM
COc1c2c(cc3c1-c1c(cc4c(c1OC)OCO4)C[C@H](C)[C@H](C)C3)OCO2	Cocaine esterase (CES2, Homo sapiens, UniProt O00748)	enzyme activity, inhibitor, fluorescence	IC50	1.34 µM
CC(C)c1cc2c(c(O)c1O)[C@@]13CCCC(C)(C)[C@@H]1C[C@@H]2OC3=O	BCHE	enzyme activity, inhibitor	IC50	0.00095 µM
CSCC[C@H](NC(=O)[C@H](CCCNC(=N)N)NC(=O)[C@H](Cc1ccc(O)cc1)NC(=O)[C@@H]1CCCN1C(=O)CNC(=O)[C@H](CCC(=O)O)NC(=O)[C@H](Cc1c[nH]cn1)NC(=O)[C@H](CCCCN)NC(=O)[C@H](CCCCN)NC(=O)[C@H](CCC(=O)O)NC(=O)[C@H](C)N)C(=O)N[C@@H](CCC(=O)O)C(=O)N[C@@H](Cc1c[nH]cn1)C(=O)N[C@@H](Cc1ccccc1)C(=O)N[C@@H](CCCNC(=N)N)C(=O)N[C@@H](Cc1c[nH]c2ccccc12)C(=O)NCC(=O)N[C@@H](CO)C(=O)N1CCC[C@H]1C(=O)N1CCC[C@H]1C(=O)N[C@@H](CCCCN)C(=O)N[C@@H](CC(=O)O)C(=O)O	Melanocortin receptor 4 (MC4R, Homo sapiens, UniProt P32245)	reporter gene, agonist, luciferase	EC50	0.00146 µM
C=CCOc1ccc(C(=O)/C=C/c2ccc(OC)cc2)c(OS(C)(=O)=O)c1I	BCHE	enzyme activity, inhibitor	IC50	53.8 µM
Cc1c(CC(=O)N[C@@H](CN2CCc3ccccc3C2)C(C)C)cccc1[N+](=O)[O-]	Oprk1	ligand displacement, radioligand	Ki	3.38 µM
CC(C)c1cc2c(c(O)c1O)[C@@]13CCCC(C)(C)[C@@H]1[C@@H](O)[C@@H]2OC3=O	BCHE	enzyme activity, inhibitor	IC50	0.00141 µM
CCOC(=O)c1ccc(OC(=O)CCCCCN=C(N)N)cc1	Plasma kallikrein (KLKB1, Homo sapiens, UniProt P03952)	enzyme activity, inhibitor	IC50	0.0864 µM
C=CCOc1ccc(C(=O)/C=C/c2cccc(F)c2)c(OS(=O)(=O)c2ccc(F)cc2)c1I	BCHE	enzyme activity, inhibitor	IC50	30.2 µM
CC(C)c1cc2c(c(O)c1O)[C@@]1(C(=O)O)CCCC(C)(C)[C@@H]1CC2	BCHE	enzyme activity, inhibitor, absorbance	Ki	0.00049 µM
COc1cc(/C=C/C(=O)O)ccc1OCc1cn(CC(=O)Nc2ccc(Cl)cc2Cl)nn1	BCHE	enzyme activity, inhibitor, Ellman	Ki	1.85 µM
CC(C)c1cc2c(c(O)c1O)[C@@]13CCCC(C)(C)[C@@H]1[C@H](OC3=O)[C@H]2O	BCHE	enzyme activity, inhibitor	IC50	0.00075 µM
C=CCOc1ccc(C(=O)/C=C/c2ccc(OC)cc2)c(OS(=O)(=O)c2ccccc2[N+](=O)[O-])c1I	BCHE	enzyme activity, inhibitor	IC50	14.2 µM
